Results collected from several papers.
Cell line: HepG2
Effect on: cell growth or viability

| SMILES | test | conditions | endpoint | result |
| --- | --- | --- | --- | --- |
| CC(C)(CO)Cn1nc(-c2ccc3nc(OCC(F)(F)F)ccc3c2)c2c(N)ncnc21 | – | – | GI50 | > 10 µM |
| Cc1ccc(/C=N/NC(=O)c2ccc(Nc3cc(C)nc4c(O)cccc34)cc2)cc1 | MTT | 20 µM | inhibition | 41.3% |
| COc1cccc(-c2nc3ccc(C)cc3[nH]2)c1 | MTT | 48 h | IC50 | 26.9 µM |
| O=C(CN1C(=O)/C(=C/c2cccc([N+](=O)[O-])c2)SC1=S)Nc1ccccc1 | MTT | 10 µM | inhibition | 24.2% |
| CSc1ccc(-c2nc3ccc(C)cc3[nH]2)cc1 | MTT | 48 h | IC50 | > 100 µM |
| CCn1cc(-c2nc(C)no2)c(=O)c2cc(F)c(N3CCCCCC3)cc21 | ATP luminescence | 48 h | EC50 | > 40 µM |
| O=C(CN1C(=O)/C(=C/c2ccc(F)cc2)SC1=S)Nc1ccccc1 | MTT | 10 µM | inhibition | 6.59% |
| CCOC(=O)c1ccc(NC(=O)C2=C3C(=Nc4ccccc43)NC2=O)cc1 | MTT | 3.125 µM, 24 h | viability | 100% |
| COc1ccc(NC(=O)c2c(Nc3ccccc3)sc(C#N)c2NC(=O)CNc2ccc(O)cc2)cc1 | SRB | 0.1 µM, 48 h | viability | 85.6% |
| CCn1cc(-c2nc(C)no2)c(=O)c2cc(F)c(N3CCC(Cc4ccccc4)CC3)cc21 | ATP luminescence | 48 h | EC50 | > 40 µM |
| COc1ccc(NC(=O)c2c(Nc3ccccc3)sc(C#N)c2NC(=O)CNc2ccc(C)cc2)cc1 | SRB | 100 µM, 48 h | viability | 62.3% |
| COc1cccc(NC(=O)CN2C(=O)/C(=C/c3cccs3)SC2=S)c1 | MTT | 10 µM | inhibition | 12.2% |
| CC(=O)Nc1cccc(-n2c(=O)n(C3CC3)c(=O)c3c(Nc4ccc(I)cc4F)n(C)c(=O)c(C)c32)c1 | resazurin | 1.56 nM, 72 h | viability | 96.4% |
| COc1ccc(NC(=O)c2c(Nc3ccccc3)sc(C(=O)NN=Cc3ccc(Br)cc3)c2NC(C)=O)cc1 | SRB | 1 µM, 48 h | viability | 85.2% |
| Cc1cc(=O)oc2ccc(-c3cc(-c4ccc(Br)cc4)nc(N)n3)c(O)c12 | MTT | 8 µg/mL, 72 h | inhibition | 0% |
| CCOC(=O)c1ccc(N2C(N)=C(C#N)C3(C(=O)Nc4ccccc43)C(C#N)=C2O)cc1 (centres unmarked) | MTT | 50 µM, 24 h | viability | 17.9% |
| COc1ccc(-c2cc(-c3ccc4oc(=O)cc(C)c4c3O)nc(N)n2)cc1 | MTT | 2 µg/mL, 72 h | inhibition | 0% |
| CCOC(=O)c1ccc(-n2c(-c3ccc(C)cc3)cc(-c3ccc(O)cc3)c(C#N)c2=O)cc1 | MTT | 1.56 µM, 24 h | viability | 100% |
| Clc1ccc(-c2nc3ccccc3n2Cc2ccccc2)cc1Cl | MTT | – | IC50 | 49.9 µM |
| CCCC1CCN(c2cc3c(cc2F)c(=O)c(C(=O)OCC)cn3CC)CC1 | ATP luminescence | 48 h | EC50 | > 40 µM |
| O=C(CN1C(=O)/C(=C/c2ccncc2)SC1=S)Nc1ccccc1 | MTT | 10 µM | inhibition | 11.8% |
| COc1ccc(NC(=O)c2c(Nc3ccccc3)sc(C#N)c2NC(=O)CNc2ccccc2)cc1 | SRB | 10 nM, 48 h | viability | 90.3% |

| SMILES | test | conditions | endpoint | result |
| --- | --- | --- | --- | --- |
| Cc1cc(=O)oc2ccc(-c3cc(-c4ccccc4)nc(N)n3)c(O)c12 | MTT | 32 µg/mL, 72 h | inhibition | 5% |
| Cc1ccc2nc(-c3ccc([N+](=O)[O-])cc3)n(Cc3ccc(Cl)cc3)c2c1 | MTT | – | IC50 | 5.53 µM |
| CCOC(=O)c1cn(CC)c2cc(N3CCC(Cc4ccccc4)CC3)c(F)cc2c1=O | ATP luminescence | 48 h | EC50 | > 40 µM |
| CCOC(=O)c1ccc(-n2c(N)c(C#N)c(CC#N)c(C#N)c2=O)cc1 | MTT | 12.5 µM, 24 h | viability | 63.6% |
| C=CCn1c(-c2ccc(Cl)cc2)nc2ccc(C)cc21 | MTT | – | IC50 | 38.8 µM |
| CCOC(=O)c1ccc(-n2c(C)cc(/C=C/c3ccc(OC)cc3)c(C#N)c2=O)cc1 | MTT | 100 µM, 24 h | viability | 47.4% |
| COc1ccc(NC(=O)c2c(Nc3ccccc3)sc(C(=O)NN=Cc3ccc(Cl)cc3)c2NC(C)=O)cc1 | SRB | 10 nM, 48 h | viability | 95.2% |
| CCn1cc(C(N)=O)c(=O)c2cc(F)c(N3CCC(C)CC3)cc21 | ATP luminescence | 48 h | EC50 | > 40 µM |
| O=C(CN1C(=O)/C(=C/c2ccccc2O)SC1=S)Nc1ccccc1 | MTT | 10 µM | inhibition | 26.4% |
| COc1ccc(NC(=O)c2c(Nc3ccccc3)sc(C#N)c2NC(=O)CNc2ccccc2[N+](=O)[O-])cc1 | SRB | 0.1 µM, 48 h | viability | 88.3% |
| Cc1ccc2nc(-c3ccccc3Cl)[nH]c2c1 | MTT | 48 h | IC50 | 95.6 µM |
| COc1cccc(NC(=O)CN2C(=O)/C(=C/c3ccco3)SC2=S)c1 | MTT | 10 µM | inhibition | 5.43% |
| Clc1ccccc1-c1nc2ccccc2[nH]1 | MTT | 48 h | IC50 | 31.5 µM |
| Cc1cc(=O)oc2ccc(-c3cc(-c4cccs4)nc(N)n3)c(O)c12 | MTT | 128 µg/mL, 72 h | inhibition | 36% |
| CC(=O)Oc1ccc(/C=N/NC(=O)c2ccc(Nc3cc(C)nc4c(O)cccc34)cc2)cc1 | MTT | 20 µM | inhibition | 56.7% |
| Cc1cc(=O)oc2ccc(-c3cc(-c4ccc(Cl)cc4)nc(N)n3)c(O)c12 | MTT | 2 µg/mL, 72 h | inhibition | 16% |
| COc1ccc(NC(=O)c2c(Nc3ccccc3)sc(C(=O)NN=Cc3cc(OC)c(OC)c(OC)c3)c2NC(C)=O)cc1 | SRB | 0.1 µM, 48 h | viability | 76.5% |
| O=C(CN1C(=O)/C(=C/c2cccc(Cl)c2)SC1=S)Nc1ccccc1 | MTT | 10 µM | inhibition | 10% |
| Cc1cc(=O)oc2ccc(-c3cc(-c4cccc(Cl)c4)nc(N)n3)c(O)c12 | MTT | 32 µg/mL, 72 h | inhibition | 19% |
| CCOc1ccc(-c2nc3ccc(C)cc3[nH]2)cc1 | MTT | 48 h | IC50 | 27.4 µM |
| CCn1cc(-c2nc(C)no2)c(=O)c2cc(F)c(N3CCC(C)CC3)cc21 | ATP luminescence | 48 h | EC50 | > 40 µM |
| COc1ccc(NC(=O)c2c(Nc3ccccc3)sc(C(=O)NN=Cc3ccc(OC)c(O)c3)c2NC(C)=O)cc1 | SRB | 10 µM, 48 h | viability | 31.6% |
